In brackets after ≈: the same amount, converted by molar mass.
Assays:
[1] = tested on: Lysinibacillus sphaericus; experiment: Antimicrobial activity against Bacillus sphaericus isolate C237 harboring sul1 to sul3 genes by agar dilution method; type: functional
Method in brief: (§1)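 Agar dilution on Iso-Sensitest agar for MICs and resistance breakpoints. Each isolate's inoculum (100 μl) was adjusted to OD600 0.4. Isolates came from soil cores of a field given pig slurry, or from the pig slurry itself. They were picked from nonselective or antibiotic plates incubated aerobically at 28°C, purified by restreaking, checked for sul genes by PCR and identified by 16S rRNA sequencing.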

[2] = tested on: Stenotrophomonas maltophilia; experiment: Antimicrobial activity against Stenotrophomonas maltophilia isolate C422 harboring sul1 to sul3 genes by agar dilution method; type: functional
Method in brief: (§2)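 Isolates were recovered from manured clay soil or pig slurry on Iso-Sensitest agar at 28°C. sul genes were detected by PCR, and identity was assigned by ~800 bp 16S rRNA sequencing. MICs and resistance breakpoints were found by agar dilution on Iso-Sensitest agar, with each inoculum (100 μl) adjusted to OD600 0.4.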

Pseudomonas fluorescens [3] = experiment: Antimicrobial activity against Pseudomonas fluorescens isolate C131 harboring sul1 to sul3 genes by agar dilution method; type: functional; method in brief: as §1
Acinetobacter lwoffii [4] = experiment: Antimicrobial activity against Acinetobacter lwoffii isolate C3 harboring sul1 to sul3 genes by agar dilution method; type: functional; method in brief: as §1
Aerococcus viridans [5] = experiment: Antimicrobial activity against Aerococcus viridans isolate PGS22 harboring sul1 to sul3 genes by agar dilution method; type: functional; method in brief: as §1
Shigella flexneri [6] = experiment: Antimicrobial activity against Shigella flexneri isolate C506 harboring sul1 to sul3 genes by agar dilution method; type: functional; method in brief: as §2
Pseudomonas lini = experiment: Antimicrobial activity against Pseudomonas lini isolate C701 harboring sul1 to sul3 genes by agar dilution method; type: functional; method in brief: as §1
[7] = Antimicrobial activity against Acinetobacter sp. N2 isolate C439 harboring sul1 to sul3 genes by agar dilution method; type: functional; method in brief: as §1
Pseudomonas borealis [8] = experiment: Antimicrobial activity against Pseudomonas borealis isolate C5 harboring sul1 to sul3 genes by agar dilution method; type: functional; method in brief: as §1
Enterococcus hirae [9] = experiment: Antimicrobial activity against Enterococcus hirae isolate PGS48 harboring sul1 to sul3 genes by agar dilution method; type: functional; method in brief: as §1
Providencia stuartii [10] = experiment: Antimicrobial activity against Providencia stuartii isolate C167 harboring sul1 to sul3 genes by agar dilution method; type: functional; method in brief: as §1
Acinetobacter lwoffii [11] = experiment: Antimicrobial activity against Acinetobacter lwoffii isolate C2 harboring sul1 to sul3 genes by agar dilution method; type: functional; method in brief: as §1
Pseudomonas putida [12] = experiment: Antimicrobial activity against Pseudomonas putida isolate C231 harboring sul1 to sul3 genes by agar dilution method; type: functional; method in brief: as §1
[13] = tested on: Arthrobacter arilaitensis; experiment: Antimicrobial activity against Arthrobacter arilaitensis isolate C361 harboring sul1 to sul3 genes by agar dilution method; type: functional; conditions: Glutamicibacter arilaitensis; method in brief: as §1
[14] = Antimicrobial activity against Acinetobacter sp. An9 isolate PGS49 harboring sul1 to sul3 genes by agar dilution method; type: functional; method in brief: as §1
[15] = Antimicrobial activity against Psychrobacter ikaite isolate C410 harboring sul1 to sul3 genes by agar dilution method; type: functional; method in brief: as §2
Acinetobacter lwoffii [16] = experiment: Antimicrobial activity against Acinetobacter lwoffii isolate PGS47 harboring sul1 to sul3 genes by agar dilution method; type: functional; method in brief: as §1
Enterococcus sulfureus [17] = experiment: Antimicrobial activity against Enterococcus sulfureus isolate PGS61 harboring sul1 to sul3 genes by agar dilution method; type: functional; method in brief: as §1
Aerococcus viridans [18] = experiment: Antimicrobial activity against Aerococcus viridans isolate PGS21 harboring sul1 to sul3 genes by agar dilution method; type: functional; method in brief: as §1
Acinetobacter lwoffii [19] = experiment: Antimicrobial activity against Acinetobacter lwoffii isolate C15 harboring sul1 to sul3 genes by agar dilution method; type: functional; method in brief: as §1
[20] = Antimicrobial activity against Psychrobacter ikaite isolate C20 harboring sul1 to sul3 genes by agar dilution method; type: functional; method in brief: as §2
[21] = Antimicrobial activity against Psychrobacter sp. DY9-2 isolate C711 harboring sul1 to sul3 genes by agar dilution method; type: functional; method in brief: as §2
[22] = tested on: Psychrobacter frigidicola; experiment: Antimicrobial activity against Psychrobacter frigidicola isolate C712 harboring sul1 to sul3 genes by agar dilution method; type: functional; method in brief: as §1
[23] = Antimicrobial activity against Psychrobacter ikaite isolate C713 harboring sul1 to sul3 genes by agar dilution method; type: functional; method in brief: as §2
[24] = tested on: Acinetobacter calcoaceticus; experiment: Antimicrobial activity against Acinetobacter calcoaceticus isolate C35 harboring sul1 to sul3 genes by agar dilution method; type: functional; method in brief: as §1
[25] = tested on: Acinetobacter calcoaceticus; experiment: Antimicrobial activity against Acinetobacter calcoaceticus isolate C36 harboring sul1 to sul3 genes by agar dilution method; type: functional; method in brief: as §1
Acinetobacter lwoffii [26] = experiment: Antimicrobial activity against Acinetobacter lwoffii isolate C37 harboring sul1 to sul3 genes by agar dilution method; type: functional; method in brief: as §1
[27] = tested on: Acinetobacter rhizosphaerae; experiment: Antimicrobial activity against Acinetobacter rhizosphaerae isolate C44 harboring sul1 to sul3 genes by agar dilution method; type: functional; method in brief: as §1
Acinetobacter lwoffii [28] = experiment: Antimicrobial activity against Acinetobacter lwoffii isolate C141 harboring sul1 to sul3 genes by agar dilution method; type: functional; method in brief: as §1
Bacillus psychrodurans [29] = experiment: Antimicrobial activity against Bacillus psychrodurans isolate C328 harboring sul1 to sul3 genes by agar dilution method; type: functional; conditions: Psychrobacillus psychrodurans; method in brief: as §1
Acinetobacter baumannii [30] = experiment: Antimicrobial activity against Acinetobacter baumannii isolate C442 harboring sul1 to sul3 genes by agar dilution method; type: functional; method in brief: as §1
[31] = Antimicrobial activity against Acinetobacter sp. N2 isolate C439 harboring sul1 to sul3 genes assessed as antibiotic resistance breakpoint by agar dilution method; type: functional; method in brief: as §1
Aerococcus viridans [32] = experiment: Antimicrobial activity against Aerococcus viridans isolate PGS22 harboring sul1 to sul3 genes assessed as antibiotic resistance breakpoint by agar dilution method; type: functional; method in brief: as §1
Pseudomonas fluorescens [33] = experiment: Antimicrobial activity against Pseudomonas fluorescens isolate C131 harboring sul1 to sul3 genes assessed as antibiotic resistance breakpoint by agar dilution method; type: functional; method in brief: as §1
Acinetobacter lwoffii [34] = experiment: Antimicrobial activity against Acinetobacter lwoffii isolate C2 harboring sul1 to sul3 genes assessed as antibiotic resistance breakpoint by agar dilution method; type: functional; method in brief: as §1
Providencia stuartii [35] = experiment: Antimicrobial activity against Providencia stuartii isolate C167 harboring sul1 to sul3 genes assessed as antibiotic resistance breakpoint by agar dilution method; type: functional; method in brief: as §1
Enterococcus hirae [36] = experiment: Antimicrobial activity against Enterococcus hirae isolate PGS48 harboring sul1 to sul3 genes assessed as antibiotic resistance breakpoint by agar dilution method; type: functional; method in brief: as §1
Pseudomonas borealis [37] = experiment: Antimicrobial activity against Pseudomonas borealis isolate C5 harboring sul1 to sul3 genes assessed as antibiotic resistance breakpoint by agar dilution method; type: functional; method in brief: as §1
[38] = tested on: Arthrobacter arilaitensis; experiment: Antimicrobial activity against Arthrobacter arilaitensis isolate C361 harboring sul1 to sul3 genes assessed as antibiotic resistance breakpoint by agar dilution method; type: functional, Glutamicibacter arilaitensis; method in brief: as §1
Pseudomonas putida [39] = experiment: Antimicrobial activity against Pseudomonas putida isolate C231 harboring sul1 to sul3 genes assessed as antibiotic resistance breakpoint by agar dilution method; type: functional; method in brief: as §1
[40] = Antimicrobial activity against Psychrobacter ikaite isolate C410 harboring sul1 to sul3 genes assessed as antibiotic resistance breakpoint by agar dilution method; type: functional; method in brief: as §2
Enterococcus sulfureus [41] = experiment: Antimicrobial activity against Enterococcus sulfureus isolate PGS61 harboring sul1 to sul3 genes assessed as antibiotic resistance breakpoint by agar dilution method; type: functional; method in brief: as §1
Aerococcus viridans [42] = experiment: Antimicrobial activity against Aerococcus viridans isolate PGS21 harboring sul1 to sul3 genes assessed as antibiotic resistance breakpoint by agar dilution method; type: functional; method in brief: as §1
Acinetobacter lwoffii [43] = experiment: Antimicrobial activity against Acinetobacter lwoffii isolate C15 harboring sul1 to sul3 genes assessed as antibiotic resistance breakpoint by agar dilution method; type: functional; method in brief: as §1
[44] = Antimicrobial activity against Psychrobacter ikaite isolate C20 harboring sul1 to sul3 genes assessed as antibiotic resistance breakpoint by agar dilution method; type: functional; method in brief: as §1
[45] = Antimicrobial activity against Psychrobacter sp. DY9-2 isolate C711 harboring sul1 to sul3 genes assessed as antibiotic resistance breakpoint by agar dilution method; type: functional; method in brief: as §2
[46] = tested on: Psychrobacter frigidicola; experiment: Antimicrobial activity against Psychrobacter frigidicola isolate C712 harboring sul1 to sul3 genes assessed as antibiotic resistance breakpoint by agar dilution method; type: functional; method in brief: as §1
[47] = Antimicrobial activity against Psychrobacter ikaite isolate C713 harboring sul1 to sul3 genes assessed as antibiotic resistance breakpoint by agar dilution method; type: functional; method in brief: as §2
[48] = tested on: Acinetobacter calcoaceticus; experiment: Antimicrobial activity against Acinetobacter calcoaceticus isolate C35 harboring sul1 to sul3 genes assessed as antibiotic resistance breakpoint by agar dilution method; type: functional; method in brief: as §1
[49] = tested on: Acinetobacter calcoaceticus; experiment: Antimicrobial activity against Acinetobacter calcoaceticus isolate C36 harboring sul1 to sul3 genes assessed as antibiotic resistance breakpoint by agar dilution method; type: functional; method in brief: as §1
Acinetobacter lwoffii [50] = experiment: Antimicrobial activity against Acinetobacter lwoffii isolate C37 harboring sul1 to sul3 genes assessed as antibiotic resistance breakpoint by agar dilution method; type: functional; method in brief: as §1
[51] = tested on: Acinetobacter rhizosphaerae; experiment: Antimicrobial activity against Acinetobacter rhizosphaerae isolate C44 harboring sul1 to sul3 genes assessed as antibiotic resistance breakpoint by agar dilution method; type: functional; method in brief: as §1
Acinetobacter lwoffii [52] = experiment: Antimicrobial activity against Acinetobacter lwoffii isolate C141 harboring sul1 to sul3 genes assessed as antibiotic resistance breakpoint by agar dilution method; type: functional; method in brief: as §1
Bacillus psychrodurans [53] = experiment: Antimicrobial activity against Bacillus psychrodurans isolate C328 harboring sul1 to sul3 genes assessed as antibiotic resistance breakpoint by agar dilution method; type: functional, Psychrobacillus psychrodurans; method in brief: as §1
Acinetobacter baumannii [54] = experiment: Antimicrobial activity against Acinetobacter baumannii isolate C442 harboring sul1 to sul3 genes assessed as antibiotic resistance breakpoint by agar dilution method; type: functional; method in brief: as §1
Shigella flexneri [55] = experiment: Antimicrobial activity against Shigella flexneri isolate C506 harboring sul1 to sul3 genes assessed as antibiotic resistance breakpoint by agar dilution method; type: functional; method in brief: as §2

SMILES: Nc1ccc(S(=O)(=O)Nc2ccc(Cl)nn2)cc1 [SULFACHLORPYRIDAZINE]
- MIC [1]: 1 µg/mL (≈ 3.51 µM)
- MIC [2]: 1 µg/mL (≈ 3.51 µM)
- MIC (Pseudomonas fluorescens [3]): 32 µg/mL (≈ 112 µM)
- MIC (Acinetobacter lwoffii [4]): 1 µg/mL (≈ 3.51 µM)
- MIC (Aerococcus viridans [5]): 8 µg/mL (≈ 28.1 µM)
- MIC (Shigella flexneri [6]): 8 µg/mL (≈ 28.1 µM)
- MIC (Pseudomonas lini): 1 µg/mL (≈ 3.51 µM)
- MIC [7]: 16 µg/mL (≈ 56.2 µM)
- MIC (Pseudomonas borealis [8]): 32 µg/mL (≈ 112 µM)
- MIC (Enterococcus hirae [9]): 4 µg/mL (≈ 14 µM)
- MIC (Providencia stuartii [10]): 6 µg/mL (≈ 21.1 µM)
- MIC (Acinetobacter lwoffii [11]): 5 µg/mL (≈ 17.6 µM)
- MIC (Pseudomonas putida [12]): 8 µg/mL (≈ 28.1 µM)
- MIC [13]: 5 µg/mL (≈ 17.6 µM)
- MIC [14]: 16 µg/mL (≈ 56.2 µM)
- MIC [15]: 16 µg/mL (≈ 56.2 µM)
- MIC (Acinetobacter lwoffii [16]): 16 µg/mL (≈ 56.2 µM)
- MIC (Enterococcus sulfureus [17]): 4 µg/mL (≈ 14 µM)
- MIC (Aerococcus viridans [18]): 32 µg/mL (≈ 112 µM)
- MIC (Acinetobacter lwoffii [19]): 5 µg/mL (≈ 17.6 µM)
- MIC [20]: 5 µg/mL (≈ 17.6 µM)
- MIC [21]: 8 µg/mL (≈ 28.1 µM)
- MIC [22]: 8 µg/mL (≈ 28.1 µM)
- MIC [23]: 8 µg/mL (≈ 28.1 µM)
- MIC [24]: 8 µg/mL (≈ 28.1 µM)
- MIC [25]: 8 µg/mL (≈ 28.1 µM)
- MIC (Acinetobacter lwoffii [26]): 8 µg/mL (≈ 28.1 µM)
- MIC [27]: 5 µg/mL (≈ 17.6 µM)
- MIC (Acinetobacter lwoffii [28]): 6 µg/mL (≈ 21.1 µM)
- MIC (Bacillus psychrodurans [29]): 8 µg/mL (≈ 28.1 µM)
- MIC (Acinetobacter baumannii [30]): 8 µg/mL (≈ 28.1 µM)

SMILES: CN(C)[C@@H]1C(O)=C(C(N)=O)C(=O)[C@@]2(O)C(O)=C3C(=O)c4c(O)cccc4[C@@](C)(O)[C@H]3C[C@@H]12 [TETRACYCLINE]
- Activity [31]: 8 µg/mL
- Activity (Aerococcus viridans [32]): 8 µg/mL
- Activity (Pseudomonas fluorescens [33]): 8 µg/mL
- Activity (Acinetobacter lwoffii [34]): 8 µg/mL
- Activity (Providencia stuartii [35]): 8 µg/mL
- Activity (Enterococcus hirae [36]): 8 µg/mL
- Activity (Pseudomonas borealis [37]): 8 µg/mL
- Activity [38]: 8 µg/mL
- Activity (Pseudomonas putida [39]): 8 µg/mL
- Activity [40]: 8 µg/mL
- Activity (Enterococcus sulfureus [41]): 8 µg/mL
- Activity (Aerococcus viridans [42]): 8 µg/mL
- Activity (Acinetobacter lwoffii [43]): 8 µg/mL
- Activity [44]: 8 µg/mL
- Activity [45]: 8 µg/mL
- Activity [46]: 8 µg/mL
- Activity [47]: 8 µg/mL
- Activity [48]: 8 µg/mL
- Activity [49]: 8 µg/mL
- Activity (Acinetobacter lwoffii [50]): 8 µg/mL
- Activity [51]: 8 µg/mL
- Activity (Acinetobacter lwoffii [52]): 8 µg/mL
- Activity (Bacillus psychrodurans [53]): 8 µg/mL
- Activity (Acinetobacter baumannii [54]): 8 µg/mL
- Activity (Shigella flexneri [55]): 8 µg/mL

Source: ChEMBL document CHEMBL1629633, “Prevalence of sulfonamide resistance genes in bacterial isolates from manured agricultural soils and pig slurry in the United Kingdom” (2009)
